Compound activity as filed in PubChem BioAssay.
TCR-CD3 inh: inhibitors of human TCR-CD3 interaction; 360,000 tested, 0.37% active; TAMRA-labeled TCR probe fluorescence, biochemical; inhibition, % at 9.4 µM;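 also: recombinant mutant TCR 2C K166C tagged with TAMRA read by polarization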
HTRA1 inhibitor: HTRA1 (human) protease inhibition; 340,000 tested, 0.5% active; inhibition, % at 5.96 µM; recombinant HTRA1, FP-rhodamine activity-based probe, fluorescence polarization; in the data active = inhibition above about 36%
ABHD4 inh: inhibits mouse alpha/beta hydrolase domain 4; Q8VD66; AID 720543; 370,000 tested, 0.54% active; inhibition, % at 8.92 µM; purified mABHD4, FP-Rh probe fluorescence polarization;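 active = inhibition exceeding the mean over every tested compound plus 3 SD, cut at about 30% in these data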
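Assay system: wild-type mouse ABHD4 protein; compound: single nominal dose of 8.92 µM, 0.89% DMSO final; schedule: 45 min + 60 min at 25 °C; measured by: FP readout, ex 525 nm / em 598 nm; evaluation: % inhibition of FP-Rh probe binding versus controls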
SIAE primary: blocks human sialic acid acetylesterase. SIAE FP-Rh probe binding, fluorescence polarization. inhibition, % at 9.66 µM. 370,000 tested, 0.69% active. AID 1053197;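 active = inhibition above a cutoff: mean of compounds within the control limits plus 3 SD of those, cut at about 17% in these data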
Target sequence (Q9HAT2 whole entry, looked up): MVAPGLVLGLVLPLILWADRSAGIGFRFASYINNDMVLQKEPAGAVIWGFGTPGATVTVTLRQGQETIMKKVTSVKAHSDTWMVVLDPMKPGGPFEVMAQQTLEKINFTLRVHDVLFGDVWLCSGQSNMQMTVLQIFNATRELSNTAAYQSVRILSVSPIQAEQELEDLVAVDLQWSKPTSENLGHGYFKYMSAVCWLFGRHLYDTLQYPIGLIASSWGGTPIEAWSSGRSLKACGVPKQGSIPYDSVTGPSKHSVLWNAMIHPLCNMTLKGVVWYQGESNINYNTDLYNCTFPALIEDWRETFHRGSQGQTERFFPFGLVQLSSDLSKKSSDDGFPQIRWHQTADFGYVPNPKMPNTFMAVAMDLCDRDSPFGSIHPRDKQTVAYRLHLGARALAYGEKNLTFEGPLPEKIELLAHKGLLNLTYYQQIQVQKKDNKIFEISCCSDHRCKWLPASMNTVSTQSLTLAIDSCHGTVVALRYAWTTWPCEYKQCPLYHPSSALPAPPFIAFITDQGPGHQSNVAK
DDE Tn6 FP inh: disrupts Tn6 cyclic peptide binding to fibrin D-Dimer-E complex; P02675; Fibrin DD(E) TRITC-Tn6 fluorescence polarization displacement; inhibition, % at 8.3 µM; 370,000 tested, 0.21% active;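 active = inhibition above a per-campaign cutoff: mean of compounds within control limits plus 3 SD, cut at about 15% in these data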
DDE Tn7 FP inh: DD(E)-Tn7 binding inhibition, primary FP screen; P02675; FP displacement of FITC-Tn7 peptide from fibrin DD(E); 0% = median of compound wells per plate; inhibition, % at 8.3 µM; 370,000 tested, 0.13% active;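 active = inhibition above the mean of compounds falling within the control limits plus 3 SD of them, cut at about 14% in these data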
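Also added: labelled Tn7 tracer, 0.1 µM; Assay system: human fibrin DD(E) protein; Amount: 2 µM fibrin DD(E); Schedule: 10 min compound pre-incubation, 3 h probe incubation at room temperature; Repeats: one replicate per compound; Read-out basis: percent inhibition; Measured by: fluorescence polarization of the labelled Tn7 tracer.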
BSA TAMRA ctr: interferes with TAMRA-BSA probe, flagging TCR-CD3 hits. TAMRA-labeled BSA probe fluorescence counterscreen. 1,200 tested, 10% active. shares compounds with TCR-CD3 inh. inhibition, % at 9.4 µM; in the data active = inhibition above about 23%
TCR-CD3 conf: confirmation of human TCR-CD3 interaction inhibitors; shares compounds with TCR-CD3 inh; AID 652036; TAMRA-labeled TCR probe fluorescence binding assay; inhibition, % at 9.4 µM; 1,200 tested, 48% active
Each line names hits and unclear results; the compound was inactive in the other large screens (follow-up assays come after a bar, where shown). Only some compounds are listed: those with a hit (about 1.8% of all), similar ones and a draw of the others. Rule as the data show it, unless noted: active = inhibition above about 19%; inactive = the rest.

CC(C)c1cc(C(=O)O)c2ccccc2n1	TCR-CD3 inh 34 | BSA TAMRA ctr inactive | TCR-CD3 conf inactive
COc1ccc(CN(C2CCCC2)S(=O)(=O)c2ccc(-n3cnnn3)cc2)cc1OC	TCR-CD3 inh 82 | BSA TAMRA ctr inactive | TCR-CD3 conf inactive
Nc1ccc(OCc2ccccc2)cc1[N+](=O)[O-]	none
CC(OC(=O)c1ccc(NC(=O)CC#N)cc1)C(=O)Nc1ccc2c(c1)OCCO2 (stereo not drawn)	none
COc1ccc(NC(=O)c2cc3ccccc3cc2OC)cc1	none
C[C@H](O)[C@@H]1C(=O)N2CCc3c([nH]c4cccc(-c5ccccc5)c34)[C@@H]2C[C@@H]1N(C)C(=O)c1ccco1	none (no result: HTRA1 inhibitor)
O=C(Nc1ccc(-n2cnnn2)cc1)c1cn2ccccc2n1	none (no result: TCR-CD3 inh, ABHD4 inh, SIAE primary, DDE Tn6 FP inh, DDE Tn7 FP inh)
CCOC(=O)Cn1cc(CN2CCS(=O)(=O)N(Cc3ccc(Cl)cc3)C(C(=O)OC)C2)nn1 (stereo not drawn)	none (no result: TCR-CD3 inh, HTRA1 inhibitor)
Oc1ccc(Br)cc1/C=N/n1c(COc2ccccc2)n[nH]c1=S	TCR-CD3 inh 20 | BSA TAMRA ctr inactive | TCR-CD3 conf inactive
C[C@@H]1CCCCO[C@H](CN(C)Cc2ccc(C(=O)O)cc2)[C@@H](C)CN([C@H](C)CO)C(=O)c2cc(N(C)C)ccc2O1	none
CN(C(=O)c1cccc(S(=O)(=O)N2CCCC2)c1)C1CCCCC1	TCR-CD3 inh 23 | BSA TAMRA ctr inactive | TCR-CD3 conf inactive
COC(CNC(=O)[C@H](Cc1ccccc1)NC1(C(=O)NC2CCCCC2)CCCC1)OC	none (no result: TCR-CD3 inh, HTRA1 inhibitor)
CSC1=NC(C)(C)C=C(/C=C/c2ccc(Cl)cc2Cl)N1	none
CC(OC(=O)c1ccc(NC(=O)CC#N)cc1)C(=O)NC(c1ccccc1)c1ccccc1 (stereo not drawn)	TCR-CD3 inh 29 | BSA TAMRA ctr inactive | TCR-CD3 conf inactive
C[C@H](O)[C@@H]1CN2CCc3c([nH]c4cccc(-c5ccccc5)c34)[C@@H]2C[C@@H]1N(C)C(=O)Nc1ccccc1	none (no result: TCR-CD3 inh, HTRA1 inhibitor)
Cc1cccc(-c2noc(CCCC(=O)N3CCOCC3)n2)c1	TCR-CD3 inh 37 | BSA TAMRA ctr inactive | TCR-CD3 conf inactive
COc1ccc(Cl)cc1C(=O)NNC(=O)COC(=O)c1ccc(Br)o1	TCR-CD3 inh 20 | BSA TAMRA ctr inactive | TCR-CD3 conf inactive
COc1cc2ccccc2cc1C(=O)NNC(=O)c1ccccc1O	TCR-CD3 inh 34 | BSA TAMRA ctr inactive | TCR-CD3 conf 25
N#CCC(=O)Nc1ccc(C(=O)OCC(=O)Nc2cc(-c3ccccc3)nn2-c2ccccc2)cc1	TCR-CD3 inh 52 | BSA TAMRA ctr inactive | TCR-CD3 conf 21
Cc1ccc(C(=O)NNC(=O)c2cc3ccccc3cc2O)cc1	TCR-CD3 inh 24 | BSA TAMRA ctr inactive | TCR-CD3 conf 25
COc1ccccc1C(=O)NNC(=S)NC(=O)c1cc(OC)c(OC)c(OC)c1	TCR-CD3 inh 19 | BSA TAMRA ctr inactive | TCR-CD3 conf inactive
O=C(NCc1ccc(F)cc1)c1ccccc1OCc1ccccc1	none
O=C(CNC(=O)/C=C/c1ccco1)N=Nc1c(O)[nH]c2ccccc12	TCR-CD3 inh 29 | BSA TAMRA ctr inactive | TCR-CD3 conf 43
CSc1cccc(NC(=S)NN/C(=N/S(=O)(=O)c2ccccc2)N2CCCC2)c1	none (no result: HTRA1 inhibitor)
Cc1[nH]nc2c1C(c1ccc(F)cc1)N(Cc1ccccc1)C2=O (stereo not drawn)	none (no result: HTRA1 inhibitor)
O=C(NNC(=O)c1cc2ccccc2cc1O)Nc1ccc(Br)cc1	TCR-CD3 inh 23 | BSA TAMRA ctr inactive | TCR-CD3 conf 22
CC(=O)N1CCN(c2ccc(NCc3ccc(C)s3)cc2)CC1	none
CCc1ccccc1NC(=O)NNC(=O)c1ccc2ccccc2c1O	TCR-CD3 inh 26 | BSA TAMRA ctr inactive | TCR-CD3 conf 22
CCCn1c(=O)c(C(=O)Nc2ncccc2O)c(O)c2ccccc21	TCR-CD3 inh 22 | BSA TAMRA ctr inactive | TCR-CD3 conf 21
O=C(CSc1nnc2ccccn12)NNC(=O)c1cccc([N+](=O)[O-])c1	TCR-CD3 inh 80 | BSA TAMRA ctr inactive | TCR-CD3 conf inactive
CC(=O)NC(CC(=O)NNC(=O)c1cc2ccccc2cc1O)c1ccccc1 (stereo not drawn)	TCR-CD3 inh 50 | BSA TAMRA ctr inactive | TCR-CD3 conf 31
CC(=O)NNC(=S)NC(=O)c1ccc(C)cc1	TCR-CD3 inh 23 | BSA TAMRA ctr inactive | TCR-CD3 conf 20
COc1ccc(N2CCN(CCCNC(=O)CCc3ccc(F)cc3)CC2)cc1	none (no result: TCR-CD3 inh, HTRA1 inhibitor)
CC(=O)OCCn1c2nc(=O)[nH]c(=O)c-2nc2cc(C)c(C)cc21	TCR-CD3 inh 37, SIAE primary 20 | BSA TAMRA ctr 51 | TCR-CD3 conf 34
Cc1ccccc1NS(=O)(=O)c1ccc(C(=O)N2CCC2)cc1	TCR-CD3 inh 20 | BSA TAMRA ctr inactive | TCR-CD3 conf inactive
Cc1ccc(NS(=O)(=O)c2ccc(C(=O)NNC(=O)c3ccccc3O)cc2)cc1	TCR-CD3 inh 20 | BSA TAMRA ctr inactive | TCR-CD3 conf inactive
COc1ccc(COc2cc(-c3cccc(OC)c3)nc3ccc(NC(=O)c4cccnc4)cc23)cc1	TCR-CD3 inh 38 | BSA TAMRA ctr inactive | TCR-CD3 conf 23
COc1ccc(-c2nc3c(C)cc(Br)cn3c2Cc2ccccc2C(F)(F)F)cc1OC	none (no result: HTRA1 inhibitor)
CC(=O)CC[C@H]1CC[C@]2(CCCN(C(=O)C3CCCCC3)C2)O1	none (no result: TCR-CD3 inh, HTRA1 inhibitor)
CCC(C)(C)NC(=O)Cc1ccc(Cl)cc1	TCR-CD3 inh 33 (no result: HTRA1 inhibitor) | BSA TAMRA ctr inactive | TCR-CD3 conf inactive
COc1ccc(O)c(/C=N/NC(=O)c2c(C)nnn2-c2nonc2N)c1	TCR-CD3 inh 25 | BSA TAMRA ctr inactive | TCR-CD3 conf inactive
COc1ccccc1N(C)S(=O)(=O)c1ccc(C(=O)OCC(=O)c2c[nH]c3ccccc23)cc1	TCR-CD3 inh 20 | BSA TAMRA ctr inactive | TCR-CD3 conf inactive
Cc1ccc(NC(=S)Nc2cc(C(=O)O)ccc2N2CC3CC(C2)c2cccc(=O)n2C3)cc1C (stereo not drawn)	none
CCOc1ccc(CCNC(=O)c2cc3sccc3n2Cc2cccc(C)c2)cc1OCC	none (no result: TCR-CD3 inh, HTRA1 inhibitor)
CCOc1ccccc1NC(=O)C(OC(=O)c1ccc(NC(=O)CC#N)cc1)c1ccccc1 (stereo not drawn)	TCR-CD3 inh 20 | BSA TAMRA ctr inactive | TCR-CD3 conf inactive
O=C(COC(=O)C1CCC1)Nc1ccc(OC(F)F)cc1	none
CC(C)(C)C1=Nn2c(nnc2-c2ccc(C(C)(C)C)cc2)SC1	none (no result: TCR-CD3 inh, HTRA1 inhibitor)
COC(=O)Cc1nnn2c1CC(OC)c1ccccc1-2 (stereo not drawn)	none (no result: HTRA1 inhibitor)
CC1CCN(C2=C(NS(=O)(=O)c3ccc(Cl)cc3)C(=O)c3ccccc3C2=O)CC1	none
CCN1Cc2nnn(Cc3ccccc3)c2-c2cc(F)ccc2S1(=O)=O	none (no result: TCR-CD3 inh, HTRA1 inhibitor)
